# Measured values from ChEMBL document CHEMBL4196224, “Novel Hypoxia-Inducible Factor 1α (HIF-1α) Inhibitors for Angiogenesis-Related Ocular Diseases: Discovery of a Novel Scaffold via Ring-Truncation Strategy” (J Med Chem, 2018).
# Calls of active or inactive are those of the source.
# Tests used:
# [1] = biological target: T1, Hypoxia-inducible factor 1-alpha (Homo sapiens, UniProt Q16665); assay: Inhibition of HIF-1alpha in human HRE-A549 cells pre-incubated for 1 hr before exposure to hypoxia for 24 hrs by HRE-luciferase reporter gene assay; type: cell-based
# In short: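 A549 cells stably carrying an HRE-luciferase reporter (G418 600 μg/mL selection), kept in DMEM/10% FBS and grown to 80-90% confluence. Serum withdrawn overnight, compound added 1 h before 24 h hypoxia (1% O2, 5% CO2, 94% N2, 37 °C). Luciferase read by luminometer. IC50 is the mean of three independent experiments with standard error.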
# Target sequence in this assay (Q16665 whole entry): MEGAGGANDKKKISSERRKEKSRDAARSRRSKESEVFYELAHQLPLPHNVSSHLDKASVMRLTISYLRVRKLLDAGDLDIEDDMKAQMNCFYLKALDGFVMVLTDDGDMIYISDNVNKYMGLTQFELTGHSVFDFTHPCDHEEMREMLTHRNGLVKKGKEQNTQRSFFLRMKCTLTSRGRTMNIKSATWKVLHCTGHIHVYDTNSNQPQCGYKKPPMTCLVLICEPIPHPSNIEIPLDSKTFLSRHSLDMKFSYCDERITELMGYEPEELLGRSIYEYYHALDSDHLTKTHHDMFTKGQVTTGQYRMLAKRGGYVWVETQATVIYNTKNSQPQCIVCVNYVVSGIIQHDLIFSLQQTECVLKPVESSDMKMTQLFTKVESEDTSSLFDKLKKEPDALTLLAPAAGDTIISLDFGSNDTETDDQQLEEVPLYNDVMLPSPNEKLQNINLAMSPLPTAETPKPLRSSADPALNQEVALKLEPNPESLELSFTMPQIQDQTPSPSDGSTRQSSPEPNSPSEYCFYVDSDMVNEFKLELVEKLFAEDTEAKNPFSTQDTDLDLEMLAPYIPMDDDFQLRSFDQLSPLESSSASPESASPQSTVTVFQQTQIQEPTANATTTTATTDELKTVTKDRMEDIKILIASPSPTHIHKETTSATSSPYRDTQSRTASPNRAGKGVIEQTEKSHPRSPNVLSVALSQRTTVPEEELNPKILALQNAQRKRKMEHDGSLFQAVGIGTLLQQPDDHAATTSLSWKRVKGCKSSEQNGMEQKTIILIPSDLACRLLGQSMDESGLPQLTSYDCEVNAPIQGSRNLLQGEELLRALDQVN
# [2] = biological target: T1, Hypoxia-inducible factor 1-alpha; assay: Induction of HIF-1alpha destabilization in human HCT116 cells under hypoxic conditions assessed as reduction in hypoxia-induced VEGFA mRNA expression at 100 nM
# Target sequence in this assay (Q16665 whole entry, looked up): as the sequence (Q16665 whole entry) above
# [3] = biological target: T1, Hypoxia-inducible factor 1-alpha; assay: Inhibition of HIF-1alpha in human A549 cell lysates assessed as reduction in Hsp90 and HIF-1alpha interaction at 1.25 uM in presence of ATP for 30 mins at 37 degC by immunoprecipitation and immunoblotting assay
# In short: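 Lysate from A549 cells exposed to 100 μM CoCl2 for 5 h, incubated with compound ± 20 mM ATP for 30 min at 37 °C. HIF-1α immunoprecipitated overnight at 4 °C, then protein G-agarose 2 h at 4 °C. Complex boiled in Laemmli buffer, run on 6% SDS-PAGE, blotted for HSP90.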
# Target sequence in this assay (Q16665 whole entry, looked up): as the sequence (Q16665 whole entry) above
# Homo sapiens [4] = organism: Homo sapiens; assay: Antiangiogenic activity in HRMEC exposed to human RPE cells derived conditioned media assessed as inhibition of hypoxia-induced cell migration at 100 nM incubated for 4 hrs by H and E staining based inverted phase contrast microscopy; type: functional
# In short: (§1)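 Conditioned medium from RPE or HeLa cells grown in M199 with 1% FBS under hypoxia ± compound, passed through a 3 kDa cut-off filter. Proliferation: 5 x 10^3 endothelial cells on gelatin, 24 h, then CM 24 h; [3H]-thymidine incorporation, DNA solubilized in 0.2 N NaOH/0.1% SDS, scintillation counting. Migration: 1 x 10^5 cells in Transwell upper well over CM, 4 h, H&E stain, migrated cells counted. Tube formation: 2 x 10^5 cells on Matrigel in CM, 20 h, tube length measured in 5 random fields (x100).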
# Homo sapiens [5] = organism: Homo sapiens; assay: Antiangiogenic activity in HRMEC exposed to human RPE cells derived conditioned media assessed as inhibition of hypoxia-induced [3H]-thymidine incorporation at 100 nM incubated for 24 hrs by liquid scintillation counting assay; type: functional; in short: as §1
# [6] = Aqueous solubility of the compound in DPBS incubated for 24 hrs by LC/MS/MS method relative to SH-1242; type: physicochemical; conditions: buffer
# HUVEC [7] = assay: Antiangiogenic activity in HUVEC exposed to human HeLa cells derived conditioned media assessed as inhibition of hypoxia-induced [3H]-thymidine incorporation at 100 nM incubated for 24 hrs by liquid scintillation counting assay; type: functional, cell-based; in short: as §1
# HUVEC [8] = assay: Antiangiogenic activity in HUVEC exposed to human HeLa cells derived conditioned media assessed as inhibition of hypoxia-induced cell migration at 100 nM incubated for 4 hrs by H and E staining based inverted phase contrast microscopy; type: functional; in short: as §1
# [9] = biological target: T1, Hypoxia-inducible factor 1-alpha; assay: Induction of HIF-1alpha destabilization in human HCT116 cells under hypoxic conditions assessed as reduction in hypoxia-induced VEGF production at 100 nM by ELISA
# Target sequence in this assay (Q16665 whole entry, looked up): as the sequence (Q16665 whole entry) above
# Mus musculus [10] = assay: Suppression of hypoxia-mediated retinal neovascularization in mouse model of oxygen-induced retinopathy assessed as reduction in retinal neovascular tufts at 100 nM dosed via intravitreal route relative to SH-1242; type: functional, organism-based
# In short: (§2)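 Newborn mice held in 75% ± 0.5% O2 from P7 to P12. Intravitreal injection of compound or PBS at P14 (n = 6). Retinas whole-mounted at P17 and stained with isolectin B4-594. Neovascular tuft area per retina measured by image analysis; mean ± SEM.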
# [11] = biological target: T1, Hypoxia-inducible factor 1-alpha; assay: Induction of HIF-1alpha destabilization in human HCT116 cells under hypoxic conditions at 100 nM by Western blot method
# Target sequence in this assay (Q16665 whole entry, looked up): as the sequence (Q16665 whole entry) above
# HUVEC [12] = assay: Antiangiogenic activity in HUVEC exposed to human HeLa cells derived conditioned media assessed as inhibition of hypoxia-induced cell tube formation at 100 nM incubated for 20 hrs; type: functional, cell-based; in short: as §1
# Homo sapiens [13] = organism: Homo sapiens; assay: Antiangiogenic activity in HRMEC exposed to human RPE cells derived conditioned media assessed as inhibition of hypoxia-induced tube formation at 100 nM incubated for 20 hrs; type: functional; in short: as §1
# Mus musculus [14] = assay: Suppression of hypoxia-mediated retinal neovascularization in mouse model of oxygen-induced retinopathy assessed as reduction in retinal neovascular tufts at 100 nM dosed via intravitreal route; type: functional, organism-based; in short: as §2
# Mus musculus [15] = assay: Suppression of hypoxia-mediated retinal neovascularization in mouse model of oxygen-induced retinopathy assessed as reduction in retinal neovascular tufts at 1 uM dosed via intravitreal route; type: functional, organism-based; in short: as §2
Structure (SMILES),IC50 [1] [nM],further results
COc1ccc(CC(=O)c2ccc3c(c2OC)C=CC(C)(C)O3)cc1,6210,
COc1ccc(C(C)C(=O)c2ccc(NCc3ccc(C#N)cc3)cc2OC)cc1OC (racemic),,Activity [2]: Active; inhibition [3]: Active; Activity (Homo sapiens [4]): Active; Activity (Homo sapiens [5]): Active; fold change (FC) [6]: 17; Activity (HUVEC [7]): Active; Activity (HUVEC [8]): Active; Activity [9]: Active; Activity (Mus musculus [10]): Active; Activity [11]: Active; Activity (HUVEC [12]): Active; Activity (Homo sapiens [13]): Active
COc1ccc(CC(OC(C)=O)c2ccc3c(c2OC)C=CC(C)(C)O3)cc1OC (stereo unspecified),3040,
COc1c(C(=O)Cc2ccc3c(c2)OCCO3)ccc2c1C=CC(C)(C)O2,1330,
COc1ccc(CC(O)c2ccc3c(c2OC)C=CC(C)(C)O3)cc1OC (stereo unspecified),8880,
COc1c(C(=O)Cc2cccc(O)c2)ccc2c1C=CC(C)(C)O2,1440,
COc1c(C(=O)Cc2ccccc2)ccc2c1C=CC(C)(C)O2,880,
COc1ccc([C@@H](C)C(=O)c2ccc(NCc3ccc(C#N)cc3)cc2OC)cc1OC,,Activity (Mus musculus [14]): Active
COc1c(C(=O)Cc2ccc(F)cc2)ccc2c1C=CC(C)(C)O2,1020,
COc1c(C(=O)Cc2ccccc2F)ccc2c1C=CC(C)(C)O2,100,
COc1c(C(=O)Cc2ccc3c(c2)OCO3)ccc2c1C=CC(C)(C)O2,3410,
COc1c(C(=O)Cc2cccc(F)c2)ccc2c1C=CC(C)(C)O2,360,
COc1c(C(=O)Cc2ccc(F)c(F)c2)ccc2c1C=CC(C)(C)O2,1270,
COc1ccc(N(C)C(=O)c2ccc3c(c2OC)C=CC(C)(C)O3)cc1OC,3150,
COc1ccc(C(C)C(=O)c2ccc(N3CCCCC3)cc2OC)cc1OC (racemic),,Activity (Mus musculus [15]): Active; fold change (FC) [6]: 93; Activity (HUVEC [7]): Active; Activity (HUVEC [8]): Active; Activity (HUVEC [12]): Active; Activity (Mus musculus [14]): Active
COc1ccc([C@H](C)C(=O)c2ccc(NCc3ccc(C#N)cc3)cc2OC)cc1OC,,Activity (Mus musculus [14]): Active
COc1cccc(CC(=O)c2ccc3c(c2OC)C=CC(C)(C)O3)c1,820,
COc1c(C(=O)Cc2ccc(Cl)c(Cl)c2)ccc2c1C=CC(C)(C)O2,2880,
COc1ccccc1CC(=O)c1ccc2c(c1OC)C=CC(C)(C)O2,3210,
COc1c(C(=O)Cc2ccc(O)cc2)ccc2c1C=CC(C)(C)O2,790,
COc1c(C(=O)Cc2ccccc2O)ccc2c1C=CC(C)(C)O2,940,

# Further lines, with some results ahead:
IC50 [1] [nM],Structure (SMILES),further results
12000,COc1ccc(C(Cc2ccccc2)C(=O)c2ccc3c(c2OC)C=CC(C)(C)O3)cc1OC (stereo unspecified),
> 15000,COc1ccc(C(=O)C(C)c2ccc(OC)c(OC)c2)c(OC)c1 (racemic),
2040,COc1ccc(NC(=O)c2ccc3c(c2OC)C=CC(C)(C)O3)cc1OC,
6350,COc1ccc(C(F)C(=O)c2ccc3c(c2OC)C=CC(C)(C)O3)cc1OC (stereo unspecified),
10800,COc1ccc(N(Cc2ccccc2)C(=O)c2ccc3c(c2OC)C=CC(C)(C)O3)cc1OC,
1360,COc1ccc(C(C)C(=O)c2ccc3c(c2OC)C=CC(C)(C)O3)cc1OC (racemic),
8450,C=CCC(C(=O)c1ccc2c(c1OC)C=CC(C)(C)O2)c1ccc(OC)c(OC)c1 (stereo unspecified),
2610,COc1ccc(C(C)C(=O)c2ccc(N3CCCC3)cc2)cc1OC (racemic),
2150,COc1ccc(CC(=O)c2ccc3c(c2OC)C=CC(C)(C)O3)cc1OC,Activity (Mus musculus [15]): Active; Activity (Mus musculus [14]): Active
> 15000,COc1ccc(C(C)C(=O)c2ccc(O)cc2OC)cc1OC (racemic),
5250,CCN(C(=O)c1ccc2c(c1OC)C=CC(C)(C)O2)c1ccc(OC)c(OC)c1,
> 15000,COc1ccc(C(C)C(=O)c2ccc(N(C)C)cc2OC)cc1OC (racemic),
